# LEDGF integ inh: blockers of LEDGF/p75-dependent integrase strand transfer – biochemical, TR-FRET, high throughput, primary screen; inhibition, % at 3.7 µM; 0.64% of 370,000 active; TR-FRET IN-LEDGF/p75 DNA integration, Eu/Cy5; AID 743269, 2014;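 active means inhibition above the screen-wide mean plus 3 SD, cut at about 13% in these data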;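 further: signal is the Cy5 over europium emission ratio at 671 and 618 nm; 0% = plate median of compound wells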
# rCAG binder: binders of r(CAG) RNA repeats, primary screen, biochemical, fluorescence. r(CAG) RNA repeat, TO-PRO-1 dye displacement fluorescence. inhibition, % at 3 µM. 1.3% of 370,000 active;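 active means inhibition above the plate cutoff, the mean of all test compounds on that plate plus 3 SD, cut at about 35% in these data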;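 further: 0% = DMSO alone and 100% = 100 µM mitoxantrone as full dye displacement; higher means more dye released from RNA so lower well fluorescence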
# UHRF1 MBD2 ctr: UHRF1 methylated DNA binding inhibitors, primary screen, counter-screen for MBD2 inhibitor project, biochemical, TR-FRET, human UHRF1, single concentration. E3 ubiquitin-protein ligase UHRF1 (Homo sapiens), Q96T88. UHRF1 binding to methylated oligo. inhibition, % at 4.4 µM. 0.75% of 370,000 active; in the data active means inhibition above about 21%;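 further: UHRF1 SRA domain binding a hemimethylated CpG hairpin DNA probe; 0% = median of test compound wells and 100% = reference inhibitor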
# MBD2 inh: inhibitors of MBD2 binding to methylated DNA, primary screen, biochemical, TR-FRET, DNA-binding domain, human; Methyl-CpG-binding domain protein 2 (Homo sapiens), Q9UBB5; MBD2 binding to methylated oligonucleotide; inhibition, % at 4.4 µM; 0.31% of 370,000 active; AID 686964, 2013; in the data active means inhibition above about 13%
# CSN deneddyl inh: inhibitors of CSN-mediated cullin deneddylation, primary screen, biochemical, fluorescence polarization, uHTS; Purified CSN, SCF-Nedd8-OG deneddylation; AID 651999, 2013; inhibition, % at 12.5 µM; 0.38% of 360,000 active; COP9 signalosome complex subunit 5 (Homo sapiens), Q92905;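 active means pattern-corrected inhibition above about 35%, with an unprinted fluorescence ratio check between 0.5 and 1.5, limit read from the data, passing the limit was not always enough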;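 further: 0% = enzyme with substrate and 100% = substrate without enzyme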
# Target sequence (Q92905 whole entry, looked up, one chain of several): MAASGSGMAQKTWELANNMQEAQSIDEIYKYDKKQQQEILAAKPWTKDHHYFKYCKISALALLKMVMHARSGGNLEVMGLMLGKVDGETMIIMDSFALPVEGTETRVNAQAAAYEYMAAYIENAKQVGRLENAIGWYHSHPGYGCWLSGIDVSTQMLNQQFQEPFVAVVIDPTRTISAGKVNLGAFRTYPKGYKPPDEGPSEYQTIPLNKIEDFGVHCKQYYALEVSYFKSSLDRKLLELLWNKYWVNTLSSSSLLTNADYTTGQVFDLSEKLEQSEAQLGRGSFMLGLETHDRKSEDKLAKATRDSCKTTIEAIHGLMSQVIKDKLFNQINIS
#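 Schedule: reaction 90 min, room temperature / Assay system: HEK293T-derived human Csn5 enzyme / Input: Csn5 at 0.24 nM final / Measure: inhibition of Csn5 cleavage, % / Control set: substrate-only high control, full reaction low control / Technique: fluorescence polarization of the substrate / Buffer or medium: Tris/NaCl/DTT buffer, pH 7.5 / Reagent: SCFSkp2-Nedd8OG substrate at 10 nM final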
# ATG4B inhibitor: ATG4B protease inhibitors, primary screen, biochemical, fluorescence, uHTS. 0.51% of 340,000 active. inhibition, % at 8.33 µM. ATG4B cleavage of LC3-PLA2, NBD-HPC fluorescence, 1 h. AID 504462, 2011. Cysteine protease ATG4B (Homo sapiens), Q9Y4P1; in the data active means inhibition above about 40%
# Target sequence (Q9Y4P1 whole entry, looked up): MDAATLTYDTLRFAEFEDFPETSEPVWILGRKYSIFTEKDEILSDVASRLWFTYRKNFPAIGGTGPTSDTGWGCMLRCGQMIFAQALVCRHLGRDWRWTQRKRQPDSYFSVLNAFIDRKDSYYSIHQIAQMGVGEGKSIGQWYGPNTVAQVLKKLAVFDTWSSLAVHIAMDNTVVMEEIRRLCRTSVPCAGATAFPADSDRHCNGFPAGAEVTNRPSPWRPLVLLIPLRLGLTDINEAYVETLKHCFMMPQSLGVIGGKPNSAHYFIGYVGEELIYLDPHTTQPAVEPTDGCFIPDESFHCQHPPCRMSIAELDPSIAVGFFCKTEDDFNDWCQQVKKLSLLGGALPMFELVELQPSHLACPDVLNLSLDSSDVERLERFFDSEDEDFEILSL
# rCAG bind conf: small molecules binding CAG repeat RNA – biochemical, fluorescence, confirmation; inhibition, % at 3 µM; shares compounds with rCAG binder; 70% of 4,300 active; r(CAG) RNA repeat, TO-PRO-1 dye displacement fluorescence;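 active means inhibition above a per-plate cutoff, the mean inhibition of sample wells plus 3 SD, cut at about 35% in these data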;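 further: loss of TO-PRO-1 fluorescence as compound displaces dye from 1x1 AA loop RNA; 0% = DMSO only wells and 100% = 100 µM mitoxantrone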
# dCAG dye counter: displacement of TO-PRO-1 from CAG DNA duplex, counter-screen for rCAG RNA repeat binder project, biochemical, fluorescence, TO-PRO-1 dye, d(CAG) DNA oligo; inhibition, % at 3 µM; AID 652068, 2013; 94% of 4,300 active; d(CAG) DNA oligo TO-PRO-1 dye displacement; shares compounds with rCAG binder;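 active means inhibition above its plate's cutoff, the mean test-well inhibition plus 3 SD, cut at about 4.8% in these data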;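 further: 0% = DNA dye mix with DMSO and 100% = 100 µM mitoxantrone; hits displace the dye from DNA and so lower well fluorescence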
# DNA CAG DR: inhibitors of DNA CAG/GTC TO-PRO-1 complex, dose response, counter-screen for rCAG RNA repeat binder project, biochemical, fluorescence, TO-PRO-1 dye | shares compounds with rCAG binder | DNA CAG/GTC duplex TO-PRO-1 dye displacement fluorescence | IC50, µM | 20% of 250 active | AID 686960, 2013; in the data active means IC50 below about 10 µM
# An asterisk follows results filed as active; . = no result given. Shown are actives, neighbours in structure and some others; about 3.1% of the full set was active somewhere.
SMILES,LEDGF integ inh,rCAG binder,UHRF1 MBD2 ctr,MBD2 inh,CSN deneddyl inh,ATG4B inhibitor,rCAG bind conf,dCAG dye counter,others
C/C(C/C(C)=C1/SC(=S)NC1=O)=C1\SC(=S)NC1=O,20.5*,66.0*,44.8*,18.5*,34.6,67.6*,49.5*,16.0*,
O=C(/C=C/c1ccco1)Oc1ccc(C(=S)N2CCOCC2)cc1,0.2,-3.7,-0.2,-3.2,-0.3,0.6,.,.,
Cc1ccc(S(=O)(=O)N2[C@@H](c3ccc(C(C)(C)C)cc3)C(C(=O)O)=CC[C@H]2c2cccs2)cc1,-0.6,81.5*,-1.0,1.2,0.8,13.7,72.6*,34.3*,DNA CAG DR=9.49*
COC(=O)c1ccc(S(=O)(=O)N2CCC(NC(=O)COc3ccc(F)cc3)CC2)cc1,-1.6,-0.1,2.2,1.7,.,.,.,.,
COC(=O)C1CN(Cc2ccccc2)CCS(=O)(=O)N1Cc1ccc(C)cc1 (stereo unspecified),2.6,2.6,1.4,2.2,.,.,.,.,
Fc1cccc2sc(Nc3nc4cc5c(cc4s3)OCO5)nc12,-2.1,67.3*,-0.1,1.9,-16.3,22.5,54.4*,33.2*,
CCOC(=O)c1sc(N/N=C/c2ccccc2)nc1C,1.9,7.1,0.3,-3.1,-4.2,-6.7,.,.,
CCCc1cc(=O)oc2cc(C)cc(OCC(=O)N[C@@H](CSCc3ccccc3)C(=O)O)c12,-2.9,61.9*,0.9,-1.6,1.1,-9.2,50.2*,13.4*,
COc1cc([N+](=O)[O-])cc(/C=N/NC(=O)C(O)(c2ccccc2)c2ccccc2)c1O,-7.6,37.8*,-5.0,-5.7,-0.7,14.2,33.6,13.2*,
COc1ccc(S(=O)(=O)NNC(=O)c2cc3cc4ccccc4nc3s2)cc1,-4.0,35.2*,-4.1,0.4,-2.3,-18.6,23.3,6.4*,
COc1ccccc1NC(=O)COC(=O)c1cc2c(s1)CCC2,5.4,5.4,5.1,-3.8,9.3,3.3,.,.,
COc1cccc(OC)c1NC(=O)OCCN1CCCC12CCC(c1ccccc1)CC2 (stereo unspecified),4.2,.,2.4,1.0,.,.,.,.,
Nc1[nH]c2cc(C(F)(F)F)ccc2c1C(=O)NC1CCCCC1,2.0,1.6,3.2,2.4,.,.,.,.,
O=C(COc1ccc2c(-c3ccccc3)cc(=O)oc2c1)NC(Cc1c[nH]c2ccccc12)C(=O)O (stereo unspecified),-3.9,53.9*,1.1,0.6,3.0,-4.0,49.4*,12.3*,
Cc1nc2cc(C(=O)N3CCN(C(=O)C(Cl)Cl)CC3)ccc2n1C1CCCC1,-4.7,9.1,1.4,-3.5,.,.,.,.,
CCC(C)[C@H](NC(=O)Nc1ccc(C)cc1C)C(=O)O (stereo partly specified),1.3,64.0*,1.4,2.3,0.4,-1.7,-0.7,-1.7,
COc1cccc(/C=C2/SC(=O)N(CC(=O)N3CCc4ccccc4C3)C2=O)c1OCC(=O)O,3.6,37.4*,-4.0,0.7,-1.9,10.2,36.1*,9.7*,
CC1CN(S(=O)(=O)c2ccc(C(=O)Nc3ccc(S(=O)(=O)Nc4nccs4)cc3)cc2)CC(C)O1 (stereo unspecified),0.6,57.0*,3.4,4.6,-8.0,-11.4,65.0*,18.8*,
Cc1cccc(NS(=O)(=O)c2nnc(NC(=O)c3ccc(Cl)cc3)s2)c1,6.5,36.6*,2.6,-0.4,6.8,2.4,34.1,11.9*,
COC(=O)[C@@]12CCCCC3=C1N(CCC3)C(=O)[C@H]2CC(=O)NCCCCc1ccccc1,0.1,-2.9,-1.3,3.2,.,.,.,.,
COc1ccc(Cn2ccc3ccc(-c4ccc5ccn(C(=O)c6cccc(OC)c6)c5c4)cc32)cc1,2.5,6.4,-3.7,-3.6,.,.,.,.,
COc1ccc(CN(C)S(=O)(=O)c2nnc(NC(=O)c3cccc(F)c3)s2)cc1OC,-1.9,56.6*,-1.5,0.3,2.5,11.2,60.1*,23.6*,
CN(C(=O)CSc1nc(-c2ccc(C(C)(C)C)cc2)c(C#N)c(=O)[nH]1)C1CCCCC1,5.2,70.3*,1.7,-1.1,1.9,31.9,84.5*,50.1*,
CCOC(=O)C1=C(O)/C(=C/c2ccc(OCC(=O)O)c(OCC)c2)SC1=Nc1ccc(C)cc1,-2.6,44.7*,2.3,-1.0,0.7,4.7,67.8*,24.6*,
C/C(C=NNC(=O)CSc1nc2ccccc2n1Cc1ccccc1Cl)=C\c1ccccc1,5.8,4.2,1.4,-8.7,.,.,.,.,
SMILES,LEDGF integ inh,rCAG binder,UHRF1 MBD2 ctr,MBD2 inh,CSN deneddyl inh,ATG4B inhibitor,rCAG bind conf,dCAG dye counter,others
COc1ccc(Cn2cc(CN3[C@H](CC(C)C)COc4cc(Br)ccc4S3(=O)=O)nn2)cc1,5.0,4.2,1.8,-4.7,.,.,.,.,
Cc1ccc(C)c(N2CCN(C(=O)Cc3c(C(=O)O)[nH]c4ccc(Cl)cc34)CC2)c1,-1.2,57.0*,0.0,-1.5,-2.1,27.9,63.8*,25.1*,
COc1cc(NS(=O)(=O)c2ccc(NC(=O)/C(=C/c3ccccc3Cl)NC(=O)c3ccccc3)cc2)nc(OC)n1,-1.4,73.8*,-1.2,-3.9,-3.3,2.5,78.7*,33.7*,DNA CAG DR=9.82*
Cc1ccc(S(=O)(=O)NCC2CCCO2)cc1 (stereo unspecified),2.3,2.8,1.9,2.3,-2.6,-0.1,.,.,
Cc1ccc(S(=O)(=O)N2C[C@H]3C(=O)C[C@@H](c4ccccc4F)N(S(=O)(=O)c4ccc(C)cc4)[C@H]3C[C@H]2c2ccccc2F)cc1,-4.0,14.0,1.5,5.1,4.6,.,.,.,
C[N+]1(C)[C@H]2CC[C@H]1CC(OC(=O)C(O)c1ccccc1)C2 (stereo partly specified),-0.9,2.5,0.6,2.2,.,.,.,.,
CC(=O)NS(=O)(=O)c1ccc(N=c2ssc3c2-c2ccc(C)cc2NC3(C)C)cc1,3.4,61.4*,-1.0,-1.8,0.1,19.1,52.1*,21.0*,
